Data from ChEMBL document CHEMBL5058577, “EUbOPEN Chemogenomics Library 2 (Multiplex)” (2022).

Tested on: HEK-293T
Experiment: Multiplex assay against HEK293T
Assay type: toxicity, cell-based
Conditions: human
How it was run: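 Live cells were stained at seeding with Hoechst33342, BioTracker Green Microtubule Cytoskeleton Dye, MitoTracker Red and Annexin V Alexa Fluor 680, then imaged on a CQ1 microscope at 37°C and 5% CO2 after compound addition. CellPathfinder machine-learning gating split cells into Hoechst high-intensity objects or normal cells. Normal cells were split into healthy, pyknosed or fragmented nuclei, and pyknosed cells into mitotic or apoptotic. Tubulin, mitochondrial-mass and membrane-permeability phenotypes are per cents of healthy-nucleus cells.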

[1] = 12 h, 1 µM, compound concentration 1 uM, replicate 1
[2] = 12 h, 1 µM, compound concentration 1 uM, replicate 2
[3] = 12 h, 10 µM, compound concentration 10 uM, replicate 1
[4] = 12 h, 10 µM, compound concentration 10 uM, replicate 2
[5] = 24 h, 1 µM, compound concentration 1 uM, replicate 1
[6] = 24 h, 1 µM, compound concentration 1 uM, replicate 2
[7] = 24 h, 10 µM, compound concentration 10 uM, replicate 1
[8] = 24 h, 10 µM, compound concentration 10 uM, replicate 2
[9] = 48 h, 1 µM, compound concentration 1 uM, replicate 1
[10] = 48 h, 1 µM, compound concentration 1 uM, replicate 2
[11] = 48 h, 10 µM, compound concentration 10 uM, replicate 1
[12] = 48 h, 10 µM, compound concentration 10 uM, replicate 2

## CC(C)(C)c1ccc(S(=O)(=O)Nc2ccc(Cl)cc2C(=O)c2cc[n+]([O-])cc2)cc1 [VERCIRNON]
[1]
  Population Apoptotic (%): 32%
  Population Fragmented Nuclei (%): 10%
  Population Healthy Nuclei (%): 77%
  Population Hoechst High Intensity Objects (%): 7%
  Population Membrane Permeable-Phenotype (%): 0%
  Population Mitochondria Different-Phenotype (%): 33%
  Population Mitotic Cells (%): 68%
  Population Normal (%): 92%
  Population Pyknosed Nuclei (%): 12%
  Population Tubulin-Different-Phenotype (%): 21%
  Total Cell Count: 428
[2]
  Population Apoptotic (%): 52%
  Population Fragmented Nuclei (%): 5%
  Population Healthy Nuclei (%): 84%
  Population Mitochondria Different-Phenotype (%): 51%
  Population Mitotic Cells (%): 47%
  Population Pyknosed Nuclei (%): 10%
  Population Tubulin-Different-Phenotype (%): 22%
  Total Cell Count: 424
[3]
  Population Apoptotic (%): 30%
  Population Fragmented Nuclei (%): 6%
  Population Healthy Nuclei (%): 83%
  Population Hoechst High Intensity Objects (%): 6%
  Population Membrane Permeable-Phenotype (%): 0%
  Population Mitochondria Different-Phenotype (%): 35%
  Population Mitotic Cells (%): 69%
  Population Normal (%): 93%
  Population Pyknosed Nuclei (%): 10%
  Population Tubulin-Different-Phenotype (%): 37%
  Total Cell Count: 451
[4]
  Population Apoptotic (%): 39%
  Population Fragmented Nuclei (%): 4%
  Population Healthy Nuclei (%): 82%
  Population Hoechst High Intensity Objects (%): 5%
  Population Membrane Permeable-Phenotype (%): 1%
  Population Mitochondria Different-Phenotype (%): 51%
  Population Mitotic Cells (%): 60%
  Population Normal (%): 94%
  Population Pyknosed Nuclei (%): 13%
  Population Tubulin-Different-Phenotype (%): 27%
  Total Cell Count: 344
[5]
  Population Apoptotic (%): 41%
  Population Fragmented Nuclei (%): 8%
  Population Healthy Nuclei (%): 81%
  Population Hoechst High Intensity Objects (%): 6%
  Population Membrane Permeable-Phenotype (%): 0%
  Population Mitochondria Different-Phenotype (%): 21%
  Population Mitotic Cells (%): 58%
  Population Normal (%): 93%
  Population Pyknosed Nuclei (%): 9%
  Population Tubulin-Different-Phenotype (%): 15%
  Total Cell Count: 522
[6]
  Population Apoptotic (%): 28%
  Population Hoechst High Intensity Objects (%): 5%
  Population Mitochondria Different-Phenotype (%): 32%
  Population Mitotic Cells (%): 71%
  Population Normal (%): 94%
  Population Tubulin-Different-Phenotype (%): 16%
  Total Cell Count: 521
[7]
  Population Apoptotic (%): 22%
  Population Fragmented Nuclei (%): 10%
  Population Healthy Nuclei (%): 77%
  Population Hoechst High Intensity Objects (%): 3%
  Population Membrane Permeable-Phenotype (%): 1%
  Population Mitochondria Different-Phenotype (%): 15%
  Population Mitotic Cells (%): 77%
  Population Normal (%): 96%
  Population Pyknosed Nuclei (%): 12%
  Population Tubulin-Different-Phenotype (%): 20%
  Total Cell Count: 594
[8]
  Population Apoptotic (%): 28%
  Population Fragmented Nuclei (%): 7%
  Population Healthy Nuclei (%): 82%
  Population Hoechst High Intensity Objects (%): 5%
  Population Membrane Permeable-Phenotype (%): 0%
  Population Mitochondria Different-Phenotype (%): 31%
  Population Mitotic Cells (%): 71%
  Population Normal (%): 94%
  Population Pyknosed Nuclei (%): 9%
  Population Tubulin-Different-Phenotype (%): 23%
  Total Cell Count: 437
[9]
  Population Apoptotic (%): 28%
  Population Fragmented Nuclei (%): 16%
  Population Healthy Nuclei (%): 76%
  Population Hoechst High Intensity Objects (%): 2%
  Population Membrane Permeable-Phenotype (%): 0%
  Population Mitochondria Different-Phenotype (%): 16%
  Population Mitotic Cells (%): 71%
  Population Normal (%): 97%
  Population Pyknosed Nuclei (%): 7%
  Population Tubulin-Different-Phenotype (%): 13%
  Total Cell Count: 834
[10]
  Population Apoptotic (%): 32%
  Population Fragmented Nuclei (%): 14%
  Population Healthy Nuclei (%): 81%
  Population Membrane Permeable-Phenotype (%): 2%
  Population Mitochondria Different-Phenotype (%): 14%
  Population Mitotic Cells (%): 67%
  Population Pyknosed Nuclei (%): 4%
  Population Tubulin-Different-Phenotype (%): 12%
  Total Cell Count: 877
[11]
  Population Apoptotic (%): 21%
  Population Fragmented Nuclei (%): 13%
  Population Healthy Nuclei (%): 81%
  Population Hoechst High Intensity Objects (%): 3%
  Population Membrane Permeable-Phenotype (%): 2%
  Population Mitochondria Different-Phenotype (%): 12%
  Population Mitotic Cells (%): 78%
  Population Normal (%): 96%
  Population Pyknosed Nuclei (%): 5%
  Population Tubulin-Different-Phenotype (%): 14%
  Total Cell Count: 929
[12]
  Population Apoptotic (%): 25%
  Population Fragmented Nuclei (%): 12%
  Population Healthy Nuclei (%): 80%
  Population Hoechst High Intensity Objects (%): 2%
  Population Membrane Permeable-Phenotype (%): 1%
  Population Mitochondria Different-Phenotype (%): 18%
  Population Mitotic Cells (%): 75%
  Population Normal (%): 97%
  Population Pyknosed Nuclei (%): 7%
  Population Tubulin-Different-Phenotype (%): 15%
  Total Cell Count: 586
